The results in this text go back to ChEMBL document CHEMBL1124785, “Synthesis, metabolism, and pharmacological activity of 3 alpha-hydroxy steroids which potentiate GABA-receptor-mediated chloride ion uptake in rat cerebral cortical synaptoneurosomes” (1990).

Assay [1] is filed under the species Rattus norvegicus. The experiment in a line: Effect on the potentiation of muscimol-stimulated 36Cl- uptake in rat brain synaptoneurosomes. In kind it is functional. In outline: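 Cerebral cortex synaptoneurosomes from adult male Sprague-Dawley rats (180-200 g), homogenized in Tris-Hepes buffer pH 7.4 with salts and glucose, filtered and washed. Tubes held 1 mg protein. Steroid plus 3 μM muscimol preincubated 10 min at 30 °C, then 0.5 µCi 36Cl- added. Uptake stopped after 5 s with ice-cold picrotoxin buffer and filtered. Counted by scintillation, in quadruplicate; increase measured over muscimol alone.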

Assay [2] relates to Rattus norvegicus. The experiment in a line: The recovery of radioactivity 20 min after administration of [3H]- labeled steroids to rat plasma. The assay is classed as functional, organism-based. In outline:
(§1)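 Adult male Sprague-Dawley rats (240-260 g), four per group, were given 100 μCi tritiated steroid by tail vein in ethanol-saline. Blood and brain were collected 20 min later and aliquots counted for radioactivity (dpm/mL plasma, dpm/g brain). The brain/plasma ratio was also taken; means ± SE.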

For assay [3], the system named is Rattus norvegicus. Briefly: The recovery of radioactivity 20 min after administration of [3H]- labeled steroids to rat brain. The assay is classed as functional, organism-based. In outline: as §1
For assay [4], the species on record is Rattus norvegicus. Briefly: Percent of total tritium in extracts of rat brain. In kind it is functional. The method in brief: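 Groups of four adult male Sprague-Dawley rats (240-260 g) received 100 μCi 3H-steroid in ethanol-saline by tail vein and were killed after 20 min. Brain was homogenized in chloroform/methanol (2:1) and the extract separated by HPLC (75% aqueous methanol) alongside unlabeled internal standards read at 280 nm. Fraction radioactivity was expressed as % of total brain tritium; means ± SE.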

SMILES strings stand for the structures.

Consider `CC1([C@H]2CC[C@H]3[C@@H]4CC[C@@H]5C[C@H](O)CC[C@]5(C)[C@H]4CC[C@]23C)OCCO1`, for which the Potentiation in the assay listed under Rattus norvegicus [1] was -0.96 nM/mg.

In the case of `CC(=O)[C@H]1CCC2C3CCC4=C[C@@H](O)CC[C@]4(C)C3CC[C@@]21C` (some centres undefined), the Potentiation in the assay listed under Rattus norvegicus [1] came out at 1.43 nM/mg.

With `C[C@]12CC[C@@H](O)C[C@@H]1CC[C@@H]1[C@@H]2CC[C@]2(C)C(=O)CC[C@@H]12` [ANDROSTERONE], the Potentiation in the assay filed under Rattus norvegicus [1] worked out at 7 nM/mg.

On to `CC(=O)[C@H]1CC[C@H]2[C@@H]3CCC4=C[C@H](O)CC[C@]4(C)[C@H]3CC[C@]12C`, for which, in the assay filed under Rattus norvegicus [1], the Potentiation was determined as 10.4 nM/mg.

Regarding `CC(=O)OCC(=O)[C@H]1CC[C@H]2[C@@H]3CC[C@H]4C[C@H](O)CC[C@]4(C)[C@H]3CC[C@]12C`, the Potentiation in the assay filed under Rattus norvegicus [1] turned out to be 12.2 nM/mg.

Take `C[C@]12CC[C@@H](O)C[C@H]1CC[C@@H]1[C@@H]2CC[C@]2(C)C(=O)CC[C@@H]12` [ETIOCHOLANOLONE]: the Potentiation in the assay listed under Rattus norvegicus [1] came to 4.9 nM/mg.

For `CC(=O)C1CC[C@H]2[C@@H]3CC[C@H]4C/C(=N\O)CCC4(C)[C@H]3CCC12C` (some centres undefined), the Potentiation in the assay filed under Rattus norvegicus [1] was -3.26 nM/mg.

As to `C[C@]12CC[C@@H](O)C[C@@H]1CC[C@@H]1[C@@H]2CC[C@]2(C)/C(=N\O)CC[C@@H]12`, the Potentiation in the assay filed under Rattus norvegicus [1] is -1.91 nM/mg.

Regarding `CC(=O)[C@H]1CCC2C3CC[C@H]4C[C@H](O)CC[C@]4(C)C3=CC[C@@]21C` (some centres undefined), the Potentiation in the assay listed under Rattus norvegicus [1] is 1.23 nM/mg.

On to `CC(=O)[C@H]1CC[C@H]2[C@@H]3CC[C@@H]4C[C@H](O)CC[C@]4(C)[C@H]3[C@H](O)C[C@]12C`, for which the Potentiation in the assay listed under Rattus norvegicus [1] came out at 0.98 nM/mg.

`CC(=O)O[C@@H]1CC[C@@]2(C)[C@@H](CC[C@@H]3[C@@H]2CC[C@]2(C)[C@@H](C(C)=O)CC[C@@H]32)C1`: the Potentiation in the assay filed under Rattus norvegicus [1] is 2.57 nM/mg.

Regarding `CC1([C@H]2CC[C@H]3[C@@H]4CC[C@H]5C[C@H](O)CC[C@]5(C)[C@H]4CC[C@]23C)OCCO1`, the Potentiation in the assay filed under Rattus norvegicus [1] came to 0.16 nM/mg.

On to `C[C@]12CC=C3C(CC[C@H]4C[C@H](O)CC[C@]34C)C1CC[C@@H]2C(=O)CO` (some centres undefined), for which the Potentiation in the assay listed under Rattus norvegicus [1] turned out to be 1.4 nM/mg.

For `C[C@H](O)[C@H]1CC[C@H]2[C@@H]3CC[C@H]4C[C@H](O)CC[C@]4(C)[C@H]3CC[C@]12C`, the Potentiation in the assay listed under Rattus norvegicus [1] is 1.97 nM/mg.

`C[C@]12CC[C@@H](O)C[C@@H]1CC[C@@H]1[C@@H]2CC[C@]2(C)[C@@H](C(=O)CO)CC[C@@H]12`: the Potentiation in the assay listed under Rattus norvegicus [1] is 13.1 nM/mg. Moreover, the Recovery with Rattus norvegicus [2] stood at 316000 dpm ml-1; in the assay with Rattus norvegicus [3], 212000 dpm ml-1. The Total tritium in the assay listed under Rattus norvegicus [4] is recorded as 48.1%.

On to `CC(=O)O[C@@H]1CC[C@@]2(C)[C@@H](CC[C@@H]3[C@@H]2CC[C@]2(C)[C@@H](C(=O)CO)CC[C@@H]32)C1`, for which the Potentiation in the assay filed under Rattus norvegicus [1] stood at 0.48 nM/mg.

Take `CC(=O)OCC(=O)[C@H]1CC[C@H]2[C@@H]3CC[C@H]4C[C@H](OC(C)=O)CC[C@]4(C)[C@H]3CC[C@]12C`: the Potentiation in the assay listed under Rattus norvegicus [1] is 1.37 nM/mg.

Turning to `C[C@]12CC[C@@H](O)C[C@@H]1CC[C@@H]1[C@@H]2CC[C@]2(C)[C@@H](C(=O)COS(C)(=O)=O)CC[C@@H]12`, the Potentiation in the assay listed under Rattus norvegicus [1] amounted to 7.9 nM/mg.

Regarding `C[C@]12CCC(=O)C[C@@H]1CC[C@@H]1[C@@H]2CC[C@]2(C)C(C(=O)CO)CC[C@@H]12` (some centres undefined), the Potentiation in the assay filed under Rattus norvegicus [1] is -1.95 nM/mg. For the same compound, in the assay filed under Rattus norvegicus [4], the Total tritium is 46.1%.

As to `C[C@]12CC[C@@H](O)C[C@@H]1CC[C@@H]1[C@@H]2CC[C@]2(C)[C@@H](C#N)CC[C@@H]12`, the Potentiation in the assay filed under Rattus norvegicus [1] is 13 nM/mg.

As for `CC(=O)[C@H]1CC[C@H]2[C@@H]3CCC4=CC(=O)CC[C@]4(C)[C@H]3CC[C@]12C` [PROGESTERONE], the Potentiation in the assay filed under Rattus norvegicus [1] was -1.8 nM/mg.

For `CC(=O)OCC(=O)[C@H]1CCC2C3CC[C@H]4C[C@H](O)CC[C@]4(C)C3=CC[C@@]21C` (some centres undefined), in the assay listed under Rattus norvegicus [1], the Potentiation was determined as 0.34 nM/mg.

Take `CC(=O)OCC(=O)[C@H]1CC[C@H]2[C@@H]3CC[C@@H]4C[C@H](O)CC[C@]4(C)[C@H]3CC[C@]12C`: in the assay filed under Rattus norvegicus [1], the Potentiation is 10.3 nM/mg.

For `CC(=O)[C@H]1CC[C@H]2[C@@H]3CC[C@@H]4C[C@H](O)CC[C@]4(C)[C@H]3C[C@H](O)[C@]12C`, in the assay filed under Rattus norvegicus [1], the Potentiation is -2.58 nM/mg.

With `CC(=O)C1CC[C@H]2[C@@H]3CC[C@H]4CC(=O)CC[C@]4(C)[C@H]3CC[C@]12C` (some centres undefined), in the assay listed under Rattus norvegicus [1], the Potentiation came to 2.63 nM/mg. In the assay filed under Rattus norvegicus [4], this compound returned a Total tritium of 40.6%.

On to `C[C@]12CC[C@@H](O)C[C@H]1CC[C@@H]1[C@@H]2CC[C@]2(C)[C@@H](C(=O)CO)CC[C@@H]12`, for which, in the assay listed under Rattus norvegicus [1], the Potentiation worked out at 7.7 nM/mg.

In the case of `CC(=O)[C@@H]1CC[C@H]2[C@@H]3CC[C@H]4C[C@H](O)CC[C@]4(C)[C@H]3CC[C@]12C`, the Potentiation in the assay listed under Rattus norvegicus [1] is 1.12 nM/mg.

For the compound `COC(=O)[C@H]1CC[C@H]2[C@@H]3CC[C@H]4C[C@H](O)CC[C@]4(C)[C@H]3CC[C@]12C`, the Potentiation in the assay filed under Rattus norvegicus [1] came to 3.6 nM/mg.

With `C[C@]12CC[C@@H](O)C[C@@H]1CC[C@@H]1[C@@H]2CC[C@]2(C)[C@H](C#N)CC[C@@H]12`, the Potentiation in the assay filed under Rattus norvegicus [1] was -2.1 nM/mg.

On to `CC(=O)[C@H]1CC[C@H]2[C@@H]3CC[C@H]4C[C@H](O)CC[C@]4(C)[C@H]3[C@H](O)C[C@]12C`, for which the Potentiation in the assay filed under Rattus norvegicus [1] came out at 0.7 nM/mg.

For the compound `CC(=O)[C@H]1CC[C@H]2[C@@H]3CC[C@H]4C[C@H](O)CC[C@]4(C)[C@H]3CC[C@]12C` [BREXANOLONE], the Potentiation in the assay filed under Rattus norvegicus [1] came to 10.9 nM/mg. The results for the Recovery in the assay on Rattus norvegicus [2] and in the assay on Rattus norvegicus [3] were 176000 dpm ml-1 and 342000 dpm ml-1, respectively. The Total tritium in the assay filed under Rattus norvegicus [4] is on record as 50.4%.
